This is an account of results in the EternaBench riboswitch data.

For this series, the system named is MS2 coat protein. Put plainly: apparent Kd, MS2 coat protein; higher = weaker binding; RNA-MaP array; theophylline 2 mM where present. The method, boiled down:
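Stalled E. coli RNA polymerase transcribed each design on Illumina sequencing-chip clusters. The clusters were titrated with SNAP-549-labelled MS2 coat protein, starting at 0.7 or 1.5 nM and doubling up to 3 µM, first without ligand and then with constant ligand, in 100 mM Tris-HCl pH 7.5, 80 mM KCl, 4 mM MgCl2, BSA, DTT, yeast tRNA and Tween-20. Green signal was normalised to red-channel RNA signal and to the control-cluster median Fmax. The apparent Kd is the median of filtered binding-curve fits made for each cluster.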

The mark [1] stands for this setting: designed as: OFF switch for theophylline, no ligand.
Where [2] appears, read: ligand present: theophylline, designed as: OFF switch for theophylline.
[3] abbreviates: designed as: ON switch for theophylline, no ligand.
Setting [4] is: ligand present: theophylline, designed as: ON switch for theophylline.

The term apparent Kd denotes the concentration giving half-maximal binding under the conditions of the assay.

As for “AUACCGAGUGAGUCGUGUUUCUUUUCAGAUACCAGACUUUUCGUUGUCCCUUGGCAGCUGUUUUACAUGAGGAUCACCCAUGUUG”, the “apparent Kd” value reads like this: under setting [1], 0.0182 µM; under setting [2], 0.0255 µM.

On to “AAUAUAAAAUAAAGAAAAUUUAUAUCUGAUACCAGACUCUCAUGGGUCCCUUGGCAGCAGUAACAUGAGGAUCACCCAUGUAUUA”, for which the “apparent Kd” value reads like this: under setting [3], 0.114 µM; under setting [4], 0.0165 µM.

For “GCACUACAUGAGGAUCACCCAUGUGCAGAUACCAGAGGUGUAUGCCUCCCUUGGCAGCUGCGUCGCUCUGGCAGCUUGUGGGUUG”, the “apparent Kd” value came to 0.1 µM under setting [3] and 0.153 µM under setting [4].

Take “UAUAUAUUGAUGGAUACCAGCAGAGAAAACGUUUAUCCUAACAUGAGGAUCACCCAUGUAUGCCCUUGGCAGCUGUUGAUAUAUA”: the “apparent Kd” value worked out at 0.0222 µM under setting [1] and 0.0326 µM under setting [2].

For “GGGCCCGUAAGCAGGCCCACAGCGGGUGAUACCAGCAAUAAAACUUGCCCUUGGCAGCACACAGCUACAUGAGGAUCACCCAUGU”, the “apparent Kd” value amounted to 0.0365 µM under setting [3] and 0.0635 µM under setting [4].

On to “UGUAACAUGAGGAUCACCCAUGUGAGUGAUACCAGACUAGUGUUGGUCCCUUGGCAGCACGCUGGGCGAGUGUGUAGUCUAUGCG”, for which the “apparent Kd” value came out at 0.0928 µM under setting [3] and 0.12 µM under setting [4].

For “UACAUGAGGAUCACCCAUGUAUGAAUAGAUACCAGAUAAAAUAAGGUCCCUUGGCAGCUAGUGAAUCGAGGGUGGGUAUCAUGAU”, the “apparent Kd” value by setting is: under setting [1], 0.0104 µM; under setting [2], 0.0108 µM.

On to “GUUACAUGGCAAGCAUGUAUAUGGAUAGAUACCAGUUGAUAUUAAGACCCUUGGCAGCUGAGUACAUGAGGAUCACCCAUGUAAG”, for which the “apparent Kd” value by setting is: under setting [1], 0.0425 µM; under setting [2], 0.0908 µM.

Consider “GGUGGGACUUGUGAUACCAGCCUAAUUCUAAACGAAUUGCACAUGAGGAUCACCCAUGUCGGCCCUUGGCAGCAUGAGUAUUUAU”, for which the “apparent Kd” value is, setting by setting: under setting [3], 0.114 µM; under setting [4], 0.0368 µM.

“GGUGGCGUGACGGAUACCAGCCACCACCGAUAGACCACAUGAGGAUCACCCAUGUUGGGUGGCCCUUGGCAGCUGUCGUGCGGCG”: the “apparent Kd” value under setting [3] was 0.23 µM and the “apparent Kd” value under setting [4] came to 0.0567 µM.

Turning to “AGUGUUAUAACUGAUACCAGACUUUUGCUUAUACAUGAGGAUCACCCAUGUAAAAUGGUUGUCCCUUGGCAGCAGAAAAUACACA”, the “apparent Kd” value was 0.084 µM under setting [3] and 0.0204 µM under setting [4].

For the sequence “CAGAGCUACCGGGAUACCAGAAUUGGUAUUCCUAUAUUUCUUACAUGAGGAUCACCCAUGUUCCCUUGGCAGCUUGGUAGCUCUG”, the “apparent Kd” value under setting [1] worked out at 0.0809 µM and the “apparent Kd” value under setting [2] was 0.446 µM.

Turning to “GAUGAACUAUUCGAUACCAGACUACAUGAGGAUCACCCAUGUGUGUCAAUUUCUCAGUCAGUCCCUUGGCAGCGAAUAGUUUAUC”, the “apparent Kd” value by setting is: under setting [1], 0.0382 µM; under setting [2], 0.0543 µM.

Consider “AAACGUUGCUGCGAUACCAGACAUGAGGAUCACCCAUGUACCAAGGUACGAAAAUAACAUGUCCCUUGGCAGCGCAGCAACGAAA”, for which the “apparent Kd” value amounted to 0.0132 µM under setting [1] and 0.336 µM under setting [2].

For “CUCUGAGUCCGCAAGGACUCAGAGGCGGAUACCAGCGAGGUCCAUCGCCCUUGGCAGCCGAACAUGAGGAUCACCCAUGUCGGUA”, the “apparent Kd” value is 0.0104 µM under setting [3] and 0.0148 µM under setting [4].

In the case of “AUAACAUGAGGAUCACCCAUGUAGAGUGAUACCAGACUACGUAAUGUCCCUUGGCAGCACAAGUAAAGUUACGAAUAUUGAUAGA”, the “apparent Kd” value amounted to 0.193 µM under setting [3] and 0.0515 µM under setting [4].

For the sequence “AUACCUAAUGUUACAUUUACCUUAUCAGAUACCAGACUUUACGUUGUCCCUUGGCAGCUGUAUCACAUGAGGAUCACCCAUGUUG”, the “apparent Kd” value under setting [3] came out at 0.016 µM and the “apparent Kd” value under setting [4] stood at 0.0157 µM.

In the case of “UCGUGUAUAUCGGAUACCAGUGAGAACGAUACAUGAGGAUCACCCAUGUGAGUUGAUGUACACCCUUGGCAGCUGUAUAUAUCUA”, the “apparent Kd” value under setting [3] was 0.025 µM and the “apparent Kd” value under setting [4] turned out to be 0.0163 µM.

For the sequence “AGGAACAUGAGGAUCACCCAUGUAAGCGAUACCAGUGAUAUGUUGCGCCCUUGGCAGCGCAAGUGUGUGUGAAAGAUGUAAGAUU”, the “apparent Kd” value is, setting by setting: under setting [1], 0.0165 µM; under setting [2], 0.0334 µM.

Consider “CUCGGGUUAUCAGAUACCAGACUAAAAUUUACAUGAGGAUCACCCAUGUAAUGGGUGAUAGUCCCUUGGCAGCUGUUAUGUUUAA”, for which the “apparent Kd” value reads like this: under setting [1], 0.0623 µM; under setting [2], 0.119 µM.

As for “ACAUGAGGAUCACCCAUGUCACGGCACGAUACCAGCUGAUCCGGUGGCCCUUGGCAGCGUGACGUUUGGUCCCGCGGAUCACACG”, the “apparent Kd” value came to 0.0754 µM under setting [3] and 0.0386 µM under setting [4].

Consider “UUAAGAGGCUAUCCACUUUGAUUUUGUGAUACCAGAAUAAUUUUAUUCCCUUGGCAGCAUGACAUGAGGAUCACCCAUGUGUCUU”, for which the “apparent Kd” value runs as follows: under setting [3], 0.0374 µM; under setting [4], 0.0724 µM.
